Drawing on ChEMBL document CHEMBL4011621, “A Novel Series of Highly Potent Small Molecule Inhibitors of Rhinovirus Replication” (J Med Chem, 2017), this text covers EC50, CC50 and selectivity ratio for 11 compounds.

For one data set, the system named is rhinovirus B14. In words: Antiviral activity against Human rhinovirus B14 infected in human H1HeLa cells assessed as protection against virus induced cytopathic effect after 3 days by MTT assay. The format is functional, cell-based. Conditions: Rhinovirus B, H1-HeLa, 72 h. A general note: Cytopathic effects are the visible damage that an infection or toxin causes in cultured cells.

The subject of another data set is rhinovirus A21. In words: Antiviral activity against Human rhinovirus A21 infected in human H1HeLa cells assessed as protection against virus induced cytopathic effect after 3 days by MTT assay. The format is functional, cell-based. The following applies: Rhinovirus A, H1-HeLa, 72 h. An outline of the steps:
(§1)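 CPE-reduction assay in H1HeLa cells plated 2 d before. Equal volumes of virus and compound were added and held at 33 °C for 3 d under CO2. Supernatant was removed, then MTT was added for 1 h at 37 °C. Formazan was dissolved and read at 540 nm against a 690 nm reference. Survival was scaled between uninfected untreated wells (100%) and virus-only wells (0%); mean ± SD, three experiments.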

Data set [1] can be described thus: Cytotoxicity against human H1HeLa cells assessed as decrease in cell viability after 3 days by MTT assay. The format is cell-based, H1-HeLa. For orientation: Tetrazolium assays rely on reduction of a dye to a coloured formazan, in cell work by metabolically active cells.
The nature of data set [2]: Antiviral activity against Human rhinovirus A71 infected in human H1HeLa cells assessed as protection against virus induced cytopathic effect after 3 days by MTT assay. Type of data set: functional, cell-based. Conditions: Rhinovirus A, H1-HeLa, 72 h. In short, it runs like this:
as §1

Data set [3] in a line: Selectivity index, ratio of CC50 for human H1HeLa cells to EC50 for Human rhinovirus A71 infected in human H1HeLa cells. The format is toxicity, cell-based. Conditions: read-out: Ratio CC50/EC50. An outline of the steps:
(§2)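 H1HeLa cells plated 2 d ahead; virus plus compound (equal volumes) incubated 33 °C, 3 d, CO2. MTT 1 h at 37 °C, A540/A690. Survival scaled between uninfected untreated (100%) and virus-only (0%) wells to give EC50. CC50 = 50% cell death by MTT in H1HeLa. SI = CC50/EC50; at least three independent experiments.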

In the next data set the test system is Poliovirus 3. Nature of the data set: Antiviral activity against Human poliovirus 3 infected in human HeLa cells assessed as protection against virus induced cytopathic effect after 2 days by MTT assay. Type of data set: functional, cell-based. Conditions: Enterovirus C, 48 h. An outline of the steps:
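HeLa cells; MTT-based CPE reduction. Virus and compound added in equal volumes, incubated 37 °C for 2 d in CO2. Supernatant removed, MTT 1 h at 37 °C, formazan dissolved, absorbance 540 nm (690 nm reference). Uninfected untreated wells = 100% survival, virus-only = 0%. EC50 = 50% inhibition; means ± SD, three experiments.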

Data set [4] is described as follows: Cytotoxicity aganist human HeLa cells assessed as decrease in cell viability after 2 days by MTT assay. The format is cell-based.
Data set [5] is described as follows: Selectivity index, ratio of CC50 for human H1HeLa cells to EC50 for Human rhinovirus A21 infected in human H1HeLa cells. Type of data set: toxicity, cell-based. The following applies: read-out: Ratio CC50/EC50. In short, it runs like this: as §2

For `CCOC(=O)c1sc2cc(Oc3ccnc(C(=O)OC)c3)ccc2c1C`, the 50% effective concentration (EC50) is more than 24.9 µM in the data set on rhinovirus B14, more than 24.9 µM in the data set on rhinovirus A21, 15 µM in data set [2] and more than 26.2 µM in the data set with Poliovirus 3. The cytotoxic concentration (CC50) at 72 h in data set [1] was 24.9 µM. Also, in data set [3], the selectivity ratio is 1.7. The half-maximal cytotoxic concentration (CC50) at 48 h in data set [4] was determined as 26.2 µM.
On to `CCOC(=O)c1cc2ccc(O)cc2s1`, for which the EC50 in the data set on rhinovirus B14 was more than 52.3 µM; in the data set with rhinovirus A21, more than 52.3 µM; in data set [2], 8.9 µM; in the data set with Poliovirus 3, more than 46.9 µM. For the same compound, the CC50 at 72 h in data set [1] came to 52.3 µM. Moreover, the selectivity ratio in data set [3] was determined as 5.9. Besides, the CC50 at 48 h in data set [4] amounted to 46.9 µM.
`CNC(=O)c1ccc(Oc2ccc3c(C)c(C(=O)OC(C)C)sc3c2)cn1`: the 50% effective concentration (EC50) in the data set with rhinovirus B14 is more than 7.6 µM; with rhinovirus A21, 3.3 µM; in data set [2] it was 1.7 µM; in the data set with Poliovirus 3, more than 12.9 µM. In addition, the CC50 at 72 h in data set [1] came out at 7.6 µM. In addition, the values for the selectivity ratio in data set [5] and in data set [3] were 2.3 and 4.5, respectively. For the same compound, the 50% cytotoxic concentration (CC50) at 48 h in data set [4] stood at 12.9 µM.
Consider `CCOC(=O)c1cc2ccc(Oc3ccncc3)cc2s1`, for which the concentration for a half-maximal effect (EC50) in the data set on rhinovirus B14 is more than 42.4 µM; with rhinovirus A21, more than 42.4 µM; in data set [2], 7.3 µM; with Poliovirus 3, more than 43.9 µM. The cytotoxic concentration (CC50) at 72 h in data set [1] was 42.4 µM. The selectivity ratio in data set [3] was 5.8. In addition, the CC50 at 48 h in data set [4] amounted to 43.9 µM.
As to `CNC(=O)c1cc(Oc2ccc3c(C)c(C(=O)N(C)C)sc3c2)ccn1`, the 50% effective concentration (EC50) in the data set with rhinovirus B14 is more than 42.5 µM; with rhinovirus A21, more than 42.5 µM; in data set [2], more than 42.5 µM; with Poliovirus 3 it was more than 44.4 µM. The CC50 at 72 h in data set [1] came out at 42.5 µM. Further, the CC50 at 48 h in data set [4] was 44.4 µM.
Turning to `CCOC(=O)c1sc2cc(Oc3ccccc3)ccc2c1C`, the EC50 was more than 100 µM in the data set on rhinovirus B14, 1 µM in the data set on rhinovirus A21, 1.7 µM in data set [2] and more than 47.6 µM in the data set on Poliovirus 3. Moreover, in data set [1], the CC50 at 72 h is more than 100 µM. For the same compound, the values for the selectivity ratio in data set [5] and in data set [3] were more than 100 and more than 59, respectively. For the same compound, the CC50 at 48 h in data set [4] turned out to be 47.6 µM.
Take `CNC(=O)c1cc(Oc2ccc3cc(C(=O)OC)sc3c2)ccn1`: the EC50 with rhinovirus B14 was more than 100 µM; with rhinovirus A21, 75.6 µM; in data set [2], 4.6 µM; with Poliovirus 3, more than 68.3 µM. Besides, in data set [1], the 50% cytotoxic concentration (CC50) at 72 h was more than 100 µM. The selectivity ratio is more than 1.3 in data set [5] and more than 22 in data set [3]. Also, in data set [4], the cytotoxic concentration (CC50) at 48 h is 68.3 µM.
Turning to `CCNC(=O)c1sc2cc(Oc3ccnc(C(=O)NC)c3)ccc2c1C`, the EC50 (in the data set on rhinovirus B14; in the data set with rhinovirus A21; in data set [2]; in the data set on Poliovirus 3) was more than 100 µM each time. Moreover, in data set [1], the CC50 at 72 h was more than 100 µM. The CC50 at 48 h in data set [4] was more than 100 µM.
For `CNC(=O)c1cc(Oc2ccc3c(C)c(C(=O)O)sc3c2)ccn1`, the concentration giving a half-maximal response (EC50) (in the data set on rhinovirus B14; with rhinovirus A21; in data set [2]; in the data set on Poliovirus 3) was more than 100 µM each time. Further, the CC50 at 72 h in data set [1] was more than 100 µM. Besides, the CC50 at 48 h in data set [4] is more than 100 µM.
Turning to `CCOC(=O)c1cc2ccc(Oc3ccnc(C(=O)NC)c3)cc2o1`, the EC50 in the data set with rhinovirus B14 is more than 100 µM; in the data set with rhinovirus A21, 66 µM; in data set [2], 1.4 µM; in the data set with Poliovirus 3, more than 100 µM. For the same compound, in data set [1], the cytotoxic concentration (CC50) at 72 h is more than 100 µM. The figures for the selectivity ratio in data set [5] and in data set [3] were more than 1.5 and more than 71, respectively. Besides, the CC50 at 48 h in data set [4] was more than 100 µM.
`CCOC(=O)c1sc2cc(Oc3ccnc(C(=O)NC)c3)ccc2c1N`: the EC50 was more than 0.11 µM in the data set with rhinovirus B14, more than 0.11 µM with rhinovirus A21, more than 0.11 µM in data set [2] and more than 0.45 µM in the data set on Poliovirus 3. Further, the 50% cytotoxic concentration (CC50) at 72 h in data set [1] amounted to 0.11 µM. The CC50 at 48 h in data set [4] came to 0.45 µM.

A word on the EC50: it is the midpoint of the concentration-response curve. As a reminder, the CC50 is the concentration at which the toxic effect on the cells reaches its halfway point.
